{"source": "ChEMBL document CHEMBL1177758", "about": "“Anti-neuroinflammatory activity of 1,5-benzodiazepine derivatives” (Bioorg Med Chem Lett, 2010)", "key": {"BV-2 [1]": {"tested_on": "BV-2", "assay": "Antiinflammatory activity in mouse BV2 cells assessed as inhibition of LPS-induced NO production at 10 uM after 24 hrs by Griess reaction", "assay_type": "functional", "conditions": "BV-2, 24 h", "how_it_was_run": "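BV-2 microglial cells were activated with 100 ng/ml LPS for 24 h with compound at 10 µM. Medium nitrite was measured by Griess reaction. The value is mean inhibition of NO production relative to the LPS control, from three experiments.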"}, "BV-2 [2]": {"tested_on": "BV-2", "assay": "Antiinflammatory activity in mouse BV2 cells assessed as inhibition of LPS-induced NO production after 24 hrs by Griess reaction", "assay_type": "functional, cell-based", "conditions": "BV-2, 24 h", "how_it_was_run": "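Murine BV-2 microglia stimulated with LPS at 100 ng/ml for 24 h with or without compound. Nitrite, a soluble oxidation product of NO, was measured in the culture medium by Griess reaction.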"}, "[3]": {"molecular_target": "T1, Nitric oxide synthase, inducible (Mus musculus) (UniProt P29477)", "T1 sequence (whole entry)": "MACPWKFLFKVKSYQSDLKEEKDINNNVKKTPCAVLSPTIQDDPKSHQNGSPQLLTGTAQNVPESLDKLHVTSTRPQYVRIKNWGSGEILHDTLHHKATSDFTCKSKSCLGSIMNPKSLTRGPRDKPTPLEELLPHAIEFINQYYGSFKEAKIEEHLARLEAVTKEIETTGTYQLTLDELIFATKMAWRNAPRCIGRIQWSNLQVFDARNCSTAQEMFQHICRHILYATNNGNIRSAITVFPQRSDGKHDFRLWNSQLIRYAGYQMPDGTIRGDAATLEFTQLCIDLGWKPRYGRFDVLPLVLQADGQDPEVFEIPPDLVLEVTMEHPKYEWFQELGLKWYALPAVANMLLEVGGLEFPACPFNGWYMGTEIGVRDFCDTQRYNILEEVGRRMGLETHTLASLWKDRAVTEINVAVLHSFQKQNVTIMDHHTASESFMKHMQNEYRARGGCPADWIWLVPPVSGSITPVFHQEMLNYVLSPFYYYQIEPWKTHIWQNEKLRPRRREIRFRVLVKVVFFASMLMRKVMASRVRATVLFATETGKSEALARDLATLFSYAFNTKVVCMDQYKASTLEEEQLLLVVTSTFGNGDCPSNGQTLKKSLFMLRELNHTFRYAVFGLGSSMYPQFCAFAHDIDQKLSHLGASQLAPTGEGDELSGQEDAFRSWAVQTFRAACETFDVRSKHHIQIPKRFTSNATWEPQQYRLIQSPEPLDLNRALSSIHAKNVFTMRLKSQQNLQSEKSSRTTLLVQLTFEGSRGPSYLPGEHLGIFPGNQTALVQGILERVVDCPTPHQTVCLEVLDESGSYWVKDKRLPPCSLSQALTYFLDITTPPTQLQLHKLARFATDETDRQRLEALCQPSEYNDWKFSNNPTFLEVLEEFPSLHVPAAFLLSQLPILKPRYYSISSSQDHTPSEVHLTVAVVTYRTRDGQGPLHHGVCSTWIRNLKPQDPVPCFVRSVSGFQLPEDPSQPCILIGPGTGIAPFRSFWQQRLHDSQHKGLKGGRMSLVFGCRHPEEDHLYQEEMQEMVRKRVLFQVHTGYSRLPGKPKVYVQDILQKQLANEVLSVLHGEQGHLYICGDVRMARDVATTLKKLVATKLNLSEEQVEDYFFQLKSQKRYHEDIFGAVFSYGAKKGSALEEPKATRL", "assay": "Inhibition of iNOS activity in LPS-stimulated mouse BV2 cells after 12 hrs", "assay_type": "cell-based", "conditions": "BV-2", "how_it_was_run": "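Intact-cell iNOS activity assay. BV-2 cells (4 × 10⁶) were pre-induced with LPS at 100 ng/ml for 12 h, washed twice with PBS, then replated at 2 × 10⁶ cells/well. They were incubated with various compound concentrations for a further 12 h. Supernatant NO was read by Griess reaction.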"}, "BV-2 [4]": {"tested_on": "BV-2", "assay": "Antiinflammatory activity in mouse BV2 cells assessed as inhibition of LPS-induced iNOS protein expression at 10 uM after 6 hrs by Western blotting"}, "[5]": {"assay": "Cytotoxicity against mouse BV2 cells", "assay_type": "cell-based, BV-2", "conditions": "read-out: INH", "how_it_was_run": "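Viability of murine BV-2 microglia, stimulated with LPS at 100 ng/ml for 24 h with or without compound, was measured by MTT assay.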"}}, "note": "Active and inactive are the calls of the source. The calls are words filed in the database; no cut-off is given here.", "data": [{"smiles": "CCC1=Nc2ccccc2NC(C)(CC)C1", "note": "(configuration not stated)", "values": [{"measurement": "inhibition at 10 µM", "setting": "BV-2 [1]", "result": 27.4, "unit": "%"}, {"measurement": "IC50", "setting": "BV-2 [2]", "result": 15.2, "unit": "µM"}]}, {"smiles": "CC1(c2ccccc2[N+](=O)[O-])CC(c2ccccc2[N+](=O)[O-])=Nc2ccccc2N1", "note": "(configuration not stated)", "values": [{"measurement": "inhibition at 10 µM", "setting": "BV-2 [1]", "result": 24.9, "unit": "%"}, {"measurement": "IC50", "setting": "BV-2 [2]", "result": 23.2, "unit": "µM"}]}, {"smiles": "CC1(c2cccc(Cl)c2)CC(c2cccc(Cl)c2)=Nc2ccccc2N1", "note": "(configuration not stated)", "values": [{"measurement": "inhibition at 10 µM", "setting": "BV-2 [1]", "result": 21.2, "unit": "%"}, {"measurement": "IC50", "setting": "BV-2 [2]", "result": 23.2, "unit": "µM"}]}, {"smiles": "CC1(c2cccs2)CC(c2cccs2)=Nc2ccccc2N1", "note": "(configuration not stated)", "values": [{"measurement": "inhibition", "setting": "[3]", "result": "Active"}, {"measurement": "inhibition at 10 µM", "setting": "BV-2 [1]", "result": 70.3, "unit": "%"}, {"measurement": "IC50", "setting": "BV-2 [2]", "result": 7, "unit": "µM"}, {"measurement": "inhibition", "setting": "BV-2 [4]", "result": "inactive"}]}, {"smiles": "CC(C)C1=Nc2ccccc2NC(C)(C(C)C)C1", "note": "(configuration not stated)", "values": [{"measurement": "inhibition at 10 µM", "setting": "BV-2 [1]", "result": 26.3, "unit": "%"}, {"measurement": "IC50", "setting": "BV-2 [2]", "result": 16.6, "unit": "µM"}]}, {"smiles": "CC1(c2ccccc2)CC(c2ccccc2)=Nc2ccccc2N1", "note": "(configuration not stated)", "values": [{"measurement": "inhibition at 10 µM", "setting": "BV-2 [1]", "result": 59.8, "unit": "%"}, {"measurement": "IC50", "setting": "BV-2 [2]", "result": 9.4, "unit": "µM"}]}, {"smiles": "CC1(c2ccc(Cl)cc2)CC(c2ccc(Cl)cc2)=Nc2ccccc2N1", "note": "(configuration not stated)", "values": [{"measurement": "inhibition at 10 µM", "setting": "BV-2 [1]", "result": 28.2, "unit": "%"}, {"measurement": "cytotoxicity", "setting": "[5]", "result": 28.2, "unit": "%"}]}, {"smiles": "CC1=Nc2ccccc2NC(C)(C)C1", "values": [{"measurement": "inhibition at 10 µM", "setting": "BV-2 [1]", "result": 28.6, "unit": "%"}, {"measurement": "IC50", "setting": "BV-2 [2]", "result": 14.3, "unit": "µM"}]}, {"smiles": "CC1(c2ccsc2)CC(c2ccsc2)=Nc2ccccc2N1", "note": "(configuration not stated)", "values": [{"measurement": "inhibition at 10 µM", "setting": "BV-2 [1]", "result": 13.2, "unit": "%"}, {"measurement": "IC50", "setting": "BV-2 [2]", "result": 35.2, "unit": "µM"}]}, {"smiles": "Cc1ccc(C2=Nc3ccccc3NC(C)(c3ccc(C)cc3)C2)cc1", "note": "(configuration not stated)", "values": [{"measurement": "inhibition at 10 µM", "setting": "BV-2 [1]", "result": 34.6, "unit": "%"}, {"measurement": "IC50", "setting": "BV-2 [2]", "result": 14, "unit": "µM"}]}]}
